Source: PubChem BioAssay AID504511 (The Scripps Research Institute Molecular Screening Center, 2011)
Calls of active or inactive are those of the source.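 Rule for the calls: active = cytotoxic compound whose concentration leaving half the cells alive is below 5 µM in either medium; inactive = the rest.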

Test: cytotoxicity in BW5147 murine T cells, late-stage follow-up, cytotoxicity control for PAFAH2 inhibitor project, cell-based, absorbance, serum-free and serum media (AID 504511)
Settings: BW5147 murine T cells viability, WST-1 absorbance
Procedure, shortened: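 Detection: WST-1 absorbance. Material: murine BW5147-derived T cells. Compound: Seven-point fivefold dilution series, top final dose 50 µM. Times: 48 h compound exposure of cells at 37 °C.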

SMILES	CC50 (serum-free media)	CC50 (with FCS)
O=C(N1CCCC1)n1ncc(-c2ccc(-c3ccccc3)cc2)n1	35 µM (inactive)	> 50 µM (inactive)
O=C(N1CCCC1)n1ncc(-c2ccc(Oc3ccccc3)cc2)n1	48 µM (inactive)	> 50 µM (inactive)
